In brackets after ≈: the same amount, converted by molar mass. Activity calls are given as the source filed them. The rule behind the calls is not given here.
Experiments:
[1] = system: Mus musculus; test: Effect on spermatogenesis in CD1 mouse assessed as sperm release into testicular lumen at 2 to 10 mg/kg, po for 7 days; type: functional, organism-based
Procedure, shortened: (§1)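 Male CD1 mice dosed by oral gavage at 2 or 10 mg/kg daily for 7 days, controls vehicle only; testes and epididymides collected one month post-treatment for histological staging of tubules (spermatid alignment at stage VIII, sperm release at stage IX).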

[2] = system: Mus musculus; test: Effect on spermatogenesis in CD1 mouse assessed as disruptive effect on spermatid alignment at 2 to 10 mg/kg, po for 7 days; type: functional, organism-based; procedure, shortened: as §1
[3] = Metabolic stability in CD1 mouse liver microsomes assessed as parent compound remaining at 10^-6 M after 60 mins; type: ADME, Microsome; conditions: read-out: Stability
Procedure, shortened: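 CD-1 mouse liver microsomes incubated with compound at 1.0 × 10–6 M for 60 min; percent parent compound remaining determined.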

[4] = Permeability from apical to basolateral side in human Caco2 cells assessed as drug recovery at 10^-5 M at pH 6.5 to 7.4; type: ADME, cell-based; conditions: Caco-2, pH 6.5, read-out: permeability
Procedure, shortened: (§2)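 Caco-2 monolayers with apical/basolateral pH gradient 6.5/7.4, compound at 1.0 × 10–5 M; apparent permeability (cm/s) measured in A→B and B→A directions, with percent recovery reported.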

[5] = system: Plasma; test: Drug recovery in CD1 mouse plasma 10^-5 M; type: ADME, cell-free; conditions: 10 µM
Procedure, shortened: (§3)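 Binding to CD-1 mouse plasma proteins tested at 1.0 × 10–5 M; percent bound and percent recovery reported.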

[6] = system: Caco-2; test: Permeability from apical to basolateral side in human Caco2 cells at 10^-5 M at pH 6.5 to 7.4; type: ADME, cell-based; conditions: caco-2, pH 6.5, 10 µM; procedure, shortened: as §2
[7] = system: Plasma; test: Plasma protein binding in CD1 mouse at 10^-5 M; type: ADME, cell-free; conditions: 10 µM; procedure, shortened: as §3
[8] = Partition coefficient, log D of the compound in n-octanol-PBS at 10^-4 M at pH 7.4; type: physicochemical; conditions: octanol/water, pH 7.4, 100 µM
Procedure, shortened: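 log D determined at pH 7.4 by n-octanol/PBS partitioning, reported as weighted average.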

[9] = Aqueous solubility of the compound in PBS at pH 7.4; type: physicochemical; conditions: buffer
Procedure, shortened: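 Aqueous solubility determined in PBS buffer, pH 7.4; tested range <1–200 μM.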

[10] = Chemical stability of the compound by HPLC-MS analysis; type: physicochemical
[11] = Drug uptake in CD1 mouse testes at 39 mg/kg, po; type: ADME, organism-based, Testis; set-up: dose 39 mg/kg, route oral; conditions: in vivo
[12] = Drug uptake in CD1 mouse testes at 3 mg/kg, iv; type: ADME, organism-based, Testis; set-up: dose 3 mg/kg, route intravenous; conditions: in vivo
[13] = system: Mus musculus; test: Effect on spermatogenesis in CD1 mouse assessed as sperm release into testicular lumen at 10 mg/kg, iv after 7 days; type: functional, organism-based; set-up: dose 10 mg/kg
Procedure, shortened: (§4)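 Male mice given 10 mg/kg intravenously daily; testes examined histologically at end of treatment (6 days, n = 2; 7 days, n = 2) for spermatid alignment and sperm release into the lumen; vehicle controls.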

[14] = system: Caco-2; test: Permeability from basolateral to apical side in human Caco2 cells at 10^-5 M at pH 6.5 to 7.4; type: ADME, cell-based; conditions: caco-2, pH 6.5, 10 µM; procedure, shortened: as §2
[15] = system: Mus musculus; test: Effect on spermatogenesis in CD1 mouse assessed as disruptive effect on spermatid alignment at 10 mg/kg, iv after 7 days; type: functional, organism-based; set-up: dose 10 mg/kg; procedure, shortened: as §4
[16] = Permeability from basolateral to apical side in human Caco2 cellsassessed as drug recovery at 10^-5 M at pH 6.5 to 7.4; type: ADME, cell-based; conditions: Caco-2, pH 6.5, read-out: permeability; procedure, shortened: as §2
[17] = Metabolic stability in CD1 mouse intestinal microsomes assessed as parent compound remaining at 10^-6 M after 60 mins; type: ADME, Intestine; conditions: read-out: Stability
Procedure, shortened: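 CD-1 mouse intestinal microsomes incubated with compound at 1.0 × 10–6 M for 60 min; percent parent remaining determined.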

[18] = system: Plasma; test: Fraction unbound in CD1 mouse plasma; type: ADME, cell-free; procedure, shortened: as §3
[19] = system: Mus musculus; test: Effect on spermatogenesis in CD1 mouse assessed as disruptive effect on spermatid alignment at 10 mg/kg, iv after 6 days; type: functional, organism-based; set-up: dose 10 mg/kg; procedure, shortened: as §4
[20] = system: Mus musculus; test: Effect on spermatogenesis in CD1 mouse assessed as sperm release into testicular lumen at 10 mg/kg, iv after 6 days; type: functional, organism-based; set-up: dose 10 mg/kg; procedure, shortened: as §4
[21] = system: Mus musculus; test: Toxicity in CD1 mouse assessed as change in testosterone levels at 2 to 10 mg/kg, po for 7 days by enzyme immunoassay relative to control; type: organism-based; set-up: dose 2-10 mg/kg, route oral; conditions: in vivo, 168 h
Procedure, shortened: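 Male CD1 mice treated orally at two regimens (2 or 10 mg/kg daily, 7 days); sera collected for testosterone determination, values plotted for individual mice.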

[22] = system: Mus musculus; test: Toxicity in CD1 mouse assessed as change in body weight at 2 to 10 mg/kg, po; type: organism-based; set-up: dose 2-10 mg/kg, route oral; conditions: in vivo
Procedure, shortened: (§5)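 Male CD1 mice gavaged daily with 2 or 10 mg/kg for 7 days, vehicle controls; body weight followed throughout; testes weighed one month post-treatment; mean ± SD of five mice per regimen, paired Student's t-test against age-matched controls.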

[23] = system: Mus musculus; test: Inhibition of spermatogenesis in CD1 mouse assessed as change in motility of epididymal sperm at 10 mg/kg, po for 7 days measured after 1 month by bright-field microscopic analysis; type: functional, organism-based; set-up: dose 10 mg/kg
[24] = system: Mus musculus; test: Inhibition of spermatogenesis in CD1 mouse assessed as change in morphology of caudal epididymides at 10 mg/kg, po for 7 days measured after 1 month by bright-field microscopic analysis; type: functional, organism-based; set-up: dose 10 mg/kg; procedure, shortened: as §1
[25] = system: Mus musculus; test: Inhibition of spermatogenesis in CD1 mouse assessed as asynchronization of spermatogenic cell association at 10 mg/kg, po for 7 days measured after 1 month by bright-field microscopic analysis; type: functional, organism-based; set-up: dose 10 mg/kg; procedure, shortened: as §1
[26] = system: Mus musculus; test: Inhibition of spermatogenesis in CD1 mouse assessed as presence of vacuolar-like spaces at 10 mg/kg, po for 7 days measured after 1 month by bright-field microscopic analysis; type: functional, organism-based; set-up: dose 10 mg/kg; procedure, shortened: as §1
[27] = system: Mus musculus; test: Toxicity in CD1 mouse assessed as change in testicular weight at 2 to 10 mg/kg, po for 7 days relative to control; type: organism-based; set-up: dose 2-10 mg/kg, route oral; conditions: in vivo, 168 h; procedure, shortened: as §5
[28] = system: Mus musculus; test: Inhibition of spermatogenesis in CD1 mouse assessed as change in sperm release at stage 9 into lumen in testes at 2 to 10 mg/kg, po for 7 days measured after 1 month by bright-field microscopic analysis relative to control; type: functional, organism-based; procedure, shortened: as §1
[29] = system: Mus musculus; test: Inhibition of spermatogenesis in CD1 mouse assessed as change in alignment of step 16 spermatids at lumen in stage 8 tubules in testes at 2 to 10 mg/kg, po for 7 days measured after 1 month by bright-field microscopic analysis relative to control; type: functional, organism-based; procedure, shortened: as §1
[30] = molecular target: T1, Retinoic acid receptor alpha (Homo sapiens) (UniProt P10276); test: Antagonist activity at human RARalpha expressed in human HeLa cells assessed as inhibition of ATRA-induced RARE-chloramphenicol acetyltransferase reporter gene expression after 24 hrs by transactivation competition assay; type: cell-based
T1 sequence (whole entry): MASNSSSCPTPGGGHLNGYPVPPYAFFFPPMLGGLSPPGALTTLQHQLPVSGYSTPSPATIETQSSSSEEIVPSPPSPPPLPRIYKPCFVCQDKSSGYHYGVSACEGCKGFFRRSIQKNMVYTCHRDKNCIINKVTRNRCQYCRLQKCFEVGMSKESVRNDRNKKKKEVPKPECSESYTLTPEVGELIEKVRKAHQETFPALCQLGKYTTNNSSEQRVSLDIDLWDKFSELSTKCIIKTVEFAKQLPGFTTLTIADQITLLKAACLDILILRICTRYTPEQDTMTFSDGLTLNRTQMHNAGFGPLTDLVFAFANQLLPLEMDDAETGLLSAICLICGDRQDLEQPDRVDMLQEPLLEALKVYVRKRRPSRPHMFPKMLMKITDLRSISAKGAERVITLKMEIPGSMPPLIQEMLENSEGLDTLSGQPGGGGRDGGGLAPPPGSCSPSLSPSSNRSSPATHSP
Procedure, shortened: (§6)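 HeLa cells cotransfected with RAR constructs and a constant beta-galactosidase plasmid as internal control, given 10–7 M ATRA (submaximal) plus increasing concentrations of compound; CAT reporter expression measured after 24 h. RARα, RARβ and RARγ tested. Vehicle control was dilution medium without retinoid; ATRA served as positive control.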

[31] = molecular target: T1, Retinoic acid receptor alpha (Homo sapiens); test: Antagonist activity at human RARalpha expressed in human HeLa cells assessed as inhibition of ATRA-induced RARE transactivation after 24 hrs by chloramphenicol acetyltransferase reporter gene assay; type: cell-based; procedure, shortened: as §6
[32] = system: Mus musculus; test: Defect in spermatogenesis in CD1 mouse testicular tubules at 10 mg/kg, ip after 7 days; type: functional, organism-based; set-up: dose 10 mg/kg
Procedure, shortened: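 Male mice dosed intraperitoneally at 10 mg/kg daily for 7 days (n = 4); testicular tubules examined histologically one day post-treatment for retained spermatids, with defects quantified.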

[33] = system: Mus musculus; test: Effect on spermatogenesis in CD1 mouse at 10 mg/kg, iv for 7 days measured after 4 weeks; type: functional, organism-based; set-up: dose 10 mg/kg
Procedure, shortened: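 Male mice dosed intravenously at 10 mg/kg; testes examined histologically 4 weeks post-treatment for spermatogenesis.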

Row | SMILES | remaining at 1 h, 1 µM [3] | recovery at 10 µM [4] | Drug recovery [5] | permeability [6] | PPB [7] | logD [8] | solubility [9] | Stability [10] | Activity [21] | Activity [22] | inhibition [23] | inhibition [24] | inhibition [25] | inhibition [26] | Activity [27] | inhibition [28] | inhibition [29] | further results
1 | CC1(C)CC=C(c2ccccc2)c2cc(/C=C/c3ccc(C(=O)O)cc3)ccc21 | 79% | 14% | 93.3% | < 0.7 ×10⁻⁶ cm/s | 95.3% | 3.25 | 3.1 µM (≈ 1.18 µg/mL) | Stable | – | – | – | – | – | – | – | – | – | Activity [1]: Active; Activity [2]: Active
2 | Cc1ccc(C2=CCC(C)(C)c3ccc(C(=O)Nc4ccc(C(=O)O)cc4)cc32)cc1 | 49% | 20% | 99.8% | 8.3 ×10⁻⁶ cm/s | 99.2% | 3.84 | 136 µM (≈ 56 µg/mL) | Stable | Non-toxic | Non-toxic | inactive | inactive | inactive | inactive | Non-toxic | inactive | inactive | Drug uptake [11]: Not Active; Drug uptake [12]: Active; Activity [13]: Active; permeability [14]: 0.7 ×10⁻⁶ cm/s; Activity [15]: Active; recovery at 10 µM [16]: 46%; remaining at 1 h, 1 µM [17]: 86%; Fu [18]: 0.8%; Activity [19]: Active; Activity [20]: Active; Activity [30]: Active; Activity [31]: Active; Activity [32]: Active; Activity [33]: inactive
3 | CC1(C)CC=C(c2cnc3ccccc3c2)c2cc(C(=O)Nc3ccc(C(=O)O)cc3)ccc21 | – | – | – | – | – | – | – | – | Non-toxic | Non-toxic | inactive | inactive | inactive | inactive | Non-toxic | inactive | inactive | –

Source: ChEMBL document CHEMBL2384973, “Pharmacological activity of retinoic acid receptor alpha-selective antagonists in vitro and in vivo” (ACS Med Chem Lett, 2013)
